Tested on: MS2 coat protein
Experiment: apparent Kd, MS2 coat protein; higher = weaker binding; RNA-MaP array; FMN 200 µM where present
How it was run: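 The apparent Kd is the median of filtered binding-curve fits, one per cluster, to green signal normalised to red-channel RNA signal and control-cluster median Fmax. The clusters were on Illumina sequencing chips, and stalled E. coli RNA polymerase had transcribed the designs on them. Titration used SNAP-549-labelled MS2 coat protein from 0.7 or 1.5 nM, doubling to 3 µM, without and then with constant ligand, in 100 mM Tris-HCl pH 7.5, 80 mM KCl, 4 mM MgCl2, BSA, DTT, yeast tRNA and Tween-20.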

[1] = designed as: OFF switch for flavin mononucleotide, no ligand
[2] = ligand present: flavin mononucleotide, designed as: OFF switch for flavin mononucleotide
[3] = designed as: ON switch for flavin mononucleotide, no ligand
[4] = ligand present: flavin mononucleotide, designed as: ON switch for flavin mononucleotide

Row | Sequence | apparent Kd [1] [nM] | apparent Kd [2] [nM] | apparent Kd [3] [nM] | apparent Kd [4] [nM]
1 | GAGUAGUAAGGAUAUGUCUCUGGUGGCUACGGUCACUAGAGGCAGAAGGUACAUGAGGAUCACCCAUGUUUUUU | 17.2 | 19.3 |  | 
2 | GAGUAGUUAAAAGGAUAUUGAUUAUUGUAGGAUCAAGAAGGUUUUAACAUGAGGAUCACCCAUGUAGGACUAUAAAUGUGAAAA |  |  | 17.5 | 15
3 | GAGUGAUUAGGAUAUACAUGAGGAUCACCCAUGUGCUUCAGCUAGGAGACUAGCAUUGGUAGAAGGAAUUACUC | 16.3 | 57.1 |  | 
4 | GAGUGGAAGGCCGCUACAUGAGGAUCACCCAUGUGCUAAGCACAGGAUAUCGCGUGGGCCCGACGCGAGAAGGGUGACGGCCUG |  |  | 582 | 246
5 | GAGUGGUAAAGAGGAUAUGCAUUGUUAUUCACUGCAGAAGGUUUUAACAUGAGGAUCACCCAUGUAGGACUAUUCCUGUGUUUC |  |  | 14.6 | 12.5
6 | GAGUGGUAGAGAGGAUAUGCAUUGUUAUUAAAUGCAGAAGGUUUUAACAUGAGGAUCACCCAUGUAGGACUAUUCCUGUGUUUC |  |  | 15.5 | 13.6
7 | GAUAAGGAAGGAUAUGUGGCCUUAUACAUGAGGAUCACCCAUGUUACGACAUACCACUACACAGAAGGUCUAUUAC | 32.2 | 30.5 |  | 
8 | GAUAGAGAGCAGGAUAUCUUGGGUAAGUAUCGUAGAGAAGGGCUCACAUGAGGAUCACCCAUGUGGUCCAAGAU | 14.2 | 32.6 |  | 
9 | GAUAGGACAGAGAAGGACAUAGCUAGAGAUACUAGCAUAAGAACUUCAACAUGAGGAUCACCCAUGUAGGAUAUCUGUCCUAUC | 6.88 | 8.76 |  | 
10 | GAUGAGGUAGGAUAUACGAGAAUAUAGGGUAGAUAUAUAACACAUGAGGAUCACCCAUGUAGAAGGACCAGUAG | 38.4 | 89.9 |  | 
11 | GAUGUUCUGGUCAGGAUAUGCAUCCGUCGGCCGGAGCAGAAGGGACAUGAGGAUCACCCAUGUGCGGGUACAAA | 38.7 | 38.3 |  | 
12 | GAUUAACAUGAGGAUCACCCAUGUCGUUUAAUGGGAGGAUAUACGUGGACCGUAGUCCGCGUAGAAGGCCUAAUUG |  |  | 90.8 | 26.9
13 | GAUUAACAUGAGGAUCACCCAUGUGAGGAUAUGAACUAGACCACUUACCCGAUAUUGUUCAGAAGGCGCAUUCU | 34.1 | 39.5 |  | 
14 | GAUUAACAUGAGGAUCACCCAUGUGAGGAUAUGGACUGGCUCACUUUCCGAUUCGAGUCUAGAAGGCGCAUCUU | 32.8 | 35.2 |  | 
15 | GAUUCACAUGAGGAUCACCCAUGUCGUAAUAUGGGAGGAUAUACGUGGACCGUAGUCCGCGUAGAAGGCCUAAUUG |  |  | 172 | 36.6
16 | GAUUCACAUGAGGAUCACCCAUGUCGUUUAAUGGGAGGAUAUACGUGGACCGUAGUCCGCGUAGAAGGCCUAAUUG |  |  | 95.1 | 25.6
17 | GAUUCACAUGAGGAUCACCCAUGUCGUUUUAUGGGAGGAUAUACGUGGACCGUAGUCCGCGUAGAAGGCCUAAUUG |  |  | 102 | 30.4
18 | GAUUCACAUGAGGAUCACCCAUGUGAGGAUAUCUAGGUGCGGAGGCUAAGGCCUCCAGAGAGAAGGCACAUGGC | 27.3 | 41.3 |  | 
19 | GAUUGACAUGAGGAUCACCCAUGUGAGGAUAUCGGCCGGACCUUGUUAGCUUCCAUCGCGAGAAGGCACAUAGG | 28.1 | 37.1 |  | 
20 | GAUUGACAUGAGGAUCACCCAUGUGAGGAUAUCGGCUGGACCGUGUUGGCUUCCGUCUCGAGAAGGCGCAUAGG | 16 | 23.3 |  | 
21 | GAUUGAGAGCAGGAUAUCUUAGAAAUGUAUUAAAGAGAAGGGCUCACAUGAGGAUCACCCAUGUGGUCCUAGAU | 20.2 | 175 |  | 
22 | GAUUUACAUGAGGAUCACCCAUGUGAGGAUAUGGAAUGGCUCAUUGUCUGAUUUCCUUCUAGAAGGCACAUCUG | 54.2 | 54.9 |  | 
23 | GAUUUACAUGAGGAUCACCCAUGUGAGGAUAUGGAAUGGCUCAUUGUCUGAUUUCCUUCUAGAAGGCACAUCUU | 43.7 | 51 |  | 
24 | GAUUUGUGAGGAUAUACAUGAGGAUCACCCAUGUGUGUCCAUACGCGUGAGUCUUCAUGUAGAAGGCGCGGGUC | 17.1 | 15.6 |  | 
25 | GCAAAUUAGUGAGGAUAUACAUAAUUUAUUUCUGUAGAAGGCACAAACCUCAAGACAUGAGGAUCACCCAUGUGGUAUUUAAGC | 155 | 415 |  | 
26 | GCAACGCCUGACAUGAGGAUCACCCAUGUUAGAUUGUUAUGUCAGGAUAUAGUCUCGAAACGAGACUAGAAGGGAUAUGUUGCU |  |  | 888 | 122
27 | GCAAGAAUAGGAUAUACACCGUGUCAGCUUUUAUAUAUCGCACAUGAGGAUCACCCAUGUAGAAGGGUUCUCUG | 420 | 353 |  | 
28 | GCAAUAGCAUGAGGAUAUGCUGGAGUUUAGACAGCAGAAGGCAUGUCAUAAGACAUGAGGAUCACCCAUGUAAUUACAAUAGCA |  |  | 57.8 | 10.4

From the EternaBench riboswitch data
